Assay results taken from ChEMBL document CHEMBL4270623, “Identification of novel inhibitors of histone acetyltransferase hMOF through high throughput screening” (Eur J Med Chem, 2018).
Activity calls are given as the source filed them. No cut-off for these calls is given here.

Assays:
[1] = target: T1, Histone acetyltransferase KAT8 (Homo sapiens) (UniProt Q9H7Z6); assay: Inhibition of human His-tagged MOF at 50 uM using histone H4 substrate by radioactive acetylation assay relative to control
T1 sequence (whole entry): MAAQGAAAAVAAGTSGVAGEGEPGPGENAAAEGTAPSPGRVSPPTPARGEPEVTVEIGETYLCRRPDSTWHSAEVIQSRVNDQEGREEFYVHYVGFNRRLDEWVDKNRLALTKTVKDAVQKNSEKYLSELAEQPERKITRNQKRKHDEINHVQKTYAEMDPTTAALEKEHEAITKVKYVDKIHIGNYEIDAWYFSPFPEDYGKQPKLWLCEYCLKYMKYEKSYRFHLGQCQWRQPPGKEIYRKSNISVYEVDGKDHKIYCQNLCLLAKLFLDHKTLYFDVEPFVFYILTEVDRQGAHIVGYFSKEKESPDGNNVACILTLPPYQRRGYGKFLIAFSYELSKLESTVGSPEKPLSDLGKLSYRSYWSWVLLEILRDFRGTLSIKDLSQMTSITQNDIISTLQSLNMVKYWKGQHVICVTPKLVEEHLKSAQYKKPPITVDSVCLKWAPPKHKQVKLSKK
In short: (§1)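 His6-tagged hMOF catalytic domain (173-458) from E. coli, preincubated with compound for 15 min at room temperature in modified Tris buffer pH 7.5, then given biotinylated H4-derived peptide and [3H]acetyl-CoA. Reaction ran 240 min at room temperature, was captured on a streptavidin Flashplate, washed and scintillation-counted. Percent inhibition computed; IC50 from a nonlinear dose-response fit.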

[2] = target: T1, Histone acetyltransferase KAT8 (Homo sapiens); assay: Inhibition of human His-tagged MOF at 100 uM using histone H4 substrate by radioactive acetylation assay relative to control; in short: as §1
[3] = target: T2, Histone acetyltransferase KAT8 (Homo sapiens, UniProt Q9H7Z6); assay: Inhibition of human His-tagged MOF using histone H4 substrate by radioactive acetylation assay; in short: as §1
T2 sequence (Q9H7Z6 whole entry): T1 sequence (whole entry)

[4] = target: T2, Histone acetyltransferase KAT8; assay: Inhibition of human His-tagged MOF preincubated for 10 mins followed by biotin-labeled H4K16 substrate addition measured after 30 mins in presence of acetyl-CoA by alphascreen assay
[5] = target: T1, Histone acetyltransferase KAT8 (Homo sapiens); assay: Inhibition of MOF in human HCT116 cells assessed as decrease in H4K16 acetylation level after 24 hrs by Western blot analysis; assay type: cell-based
In short: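 HCT116 cells treated for 24 h. Lysates run on 4–16% SDS-PAGE, transferred to nitrocellulose, blocked in 5% milk/PBST, primary antibody overnight at 4 °C, HRP donkey anti-rabbit secondary at 1:10000 for 1 h; H4K16 acetylation level read.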

[6] = target: T1, Histone acetyltransferase KAT8 (Homo sapiens); assay: (§2) Binding affinity to human His-tagged MOF by SPR analysis
In short: (§3)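 hMOF catalytic domain (173-458), N-terminal His6, expressed in E. coli BL21(DE3), amine-coupled to a CM5 chip in 10 mM sodium acetate pH 4.0; SPR at 25 °C in HBS (20 mM HEPES pH 7.4, 200 mM NaCl, 0.5% DMSO). Analyte 5–100 μM injected 120 s at 30 μL/min, then 300 s dissociation; Kd from a steady-state fit.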

[7] = target: T2, Histone acetyltransferase KAT8; assay: as §2; in short: as §3
[8] = target: T1, Histone acetyltransferase KAT8 (Homo sapiens); assay: Inhibition of human His-tagged MOF using constant concentration histone H4 substrate and varying levels of acetyl-CoA by radioactive acetylation assay
[9] = target: T1, Histone acetyltransferase KAT8 (Homo sapiens); assay: Inhibition of human His-tagged MOF using constant concentration acetyl-CoA and varying levels of histone H4 substrate by radioactive acetylation assay
[10] = target: Histone deacetylase 1 (Homo sapiens, UniProt Q13547); assay: Inhibition of HDAC1 (unknown origin)
[11] = target: DNA (cytosine-5)-methyltransferase 1 (Homo sapiens, UniProt P26358); assay: Inhibition of DNMT1 (unknown origin)
[12] = target: Protein arginine N-methyltransferase 1 (Homo sapiens, UniProt Q99873); assay: Inhibition of PRMT1 (unknown origin)
[13] = species on record: Homo sapiens; assay: Selectivity ratio of IC50 for HDAC1 (unknown origin) to IC50 for human His-tagged MOF by alphascreen assay
[14] = species on record: Homo sapiens; assay: Selectivity ratio of IC50 for DNMT1 (unknown origin) to IC50 for human His-tagged MOF by alphascreen assay
[15] = species on record: Homo sapiens; assay: Selectivity ratio of IC50 for PRMT1 (unknown origin) to IC50 for human His-tagged MOF by alphascreen assay
[16] = test system: HCT-116; assay: Inhibition of colony formation in human HCT116 cells after 14 days by crystal violet staining based assay; assay type: functional, cell-based
[17] = test system: HCT-116; assay: Upregulation of IFI16 mRNA level in human HCT116 cells at 50 to 100 uM after 3 days by quantitative real-time PCR analysis
[18] = target: T1, Histone acetyltransferase KAT8 (Homo sapiens); assay: Inhibition of MOF in human HCT116 cells assessed as decrease in SKP2 mRNA level after 3 days by quantitative real-time PCR analysis
[19] = target: T1, Histone acetyltransferase KAT8 (Homo sapiens); assay: Inhibition of MOF in human HCT116 cells assessed as decrease in UCP2 mRNA level after 3 days by quantitative real-time PCR analysis
[20] = target: Histone acetyltransferase KAT2A (Homo sapiens, UniProt Q92830); assay: Inhibition of recombinant human GST-tagged Gcn5 using H3 as substrate in presence of [3H]-acetyl-CoA by phosphor image analysis
[21] = test system: HCT-116; assay: Inhibition of colony formation in human HCT116 cells at 100 uM after 14 days by crystal violet staining based assay; assay type: functional, cell-based

Sequence of Protein arginine N-methyltransferase 1 (Q99873 whole entry): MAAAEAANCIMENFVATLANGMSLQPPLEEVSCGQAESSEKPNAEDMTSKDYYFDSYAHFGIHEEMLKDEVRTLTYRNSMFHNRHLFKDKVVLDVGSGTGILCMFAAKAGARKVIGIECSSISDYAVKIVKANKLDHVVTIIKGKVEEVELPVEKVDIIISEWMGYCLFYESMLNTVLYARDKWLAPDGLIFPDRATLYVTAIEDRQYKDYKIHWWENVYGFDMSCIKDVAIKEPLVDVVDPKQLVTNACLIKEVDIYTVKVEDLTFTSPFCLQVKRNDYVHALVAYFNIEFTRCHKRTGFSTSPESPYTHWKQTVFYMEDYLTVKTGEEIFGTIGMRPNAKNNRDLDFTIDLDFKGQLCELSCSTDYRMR
Sequence of DNA (cytosine-5)-methyltransferase 1 (P26358 whole entry): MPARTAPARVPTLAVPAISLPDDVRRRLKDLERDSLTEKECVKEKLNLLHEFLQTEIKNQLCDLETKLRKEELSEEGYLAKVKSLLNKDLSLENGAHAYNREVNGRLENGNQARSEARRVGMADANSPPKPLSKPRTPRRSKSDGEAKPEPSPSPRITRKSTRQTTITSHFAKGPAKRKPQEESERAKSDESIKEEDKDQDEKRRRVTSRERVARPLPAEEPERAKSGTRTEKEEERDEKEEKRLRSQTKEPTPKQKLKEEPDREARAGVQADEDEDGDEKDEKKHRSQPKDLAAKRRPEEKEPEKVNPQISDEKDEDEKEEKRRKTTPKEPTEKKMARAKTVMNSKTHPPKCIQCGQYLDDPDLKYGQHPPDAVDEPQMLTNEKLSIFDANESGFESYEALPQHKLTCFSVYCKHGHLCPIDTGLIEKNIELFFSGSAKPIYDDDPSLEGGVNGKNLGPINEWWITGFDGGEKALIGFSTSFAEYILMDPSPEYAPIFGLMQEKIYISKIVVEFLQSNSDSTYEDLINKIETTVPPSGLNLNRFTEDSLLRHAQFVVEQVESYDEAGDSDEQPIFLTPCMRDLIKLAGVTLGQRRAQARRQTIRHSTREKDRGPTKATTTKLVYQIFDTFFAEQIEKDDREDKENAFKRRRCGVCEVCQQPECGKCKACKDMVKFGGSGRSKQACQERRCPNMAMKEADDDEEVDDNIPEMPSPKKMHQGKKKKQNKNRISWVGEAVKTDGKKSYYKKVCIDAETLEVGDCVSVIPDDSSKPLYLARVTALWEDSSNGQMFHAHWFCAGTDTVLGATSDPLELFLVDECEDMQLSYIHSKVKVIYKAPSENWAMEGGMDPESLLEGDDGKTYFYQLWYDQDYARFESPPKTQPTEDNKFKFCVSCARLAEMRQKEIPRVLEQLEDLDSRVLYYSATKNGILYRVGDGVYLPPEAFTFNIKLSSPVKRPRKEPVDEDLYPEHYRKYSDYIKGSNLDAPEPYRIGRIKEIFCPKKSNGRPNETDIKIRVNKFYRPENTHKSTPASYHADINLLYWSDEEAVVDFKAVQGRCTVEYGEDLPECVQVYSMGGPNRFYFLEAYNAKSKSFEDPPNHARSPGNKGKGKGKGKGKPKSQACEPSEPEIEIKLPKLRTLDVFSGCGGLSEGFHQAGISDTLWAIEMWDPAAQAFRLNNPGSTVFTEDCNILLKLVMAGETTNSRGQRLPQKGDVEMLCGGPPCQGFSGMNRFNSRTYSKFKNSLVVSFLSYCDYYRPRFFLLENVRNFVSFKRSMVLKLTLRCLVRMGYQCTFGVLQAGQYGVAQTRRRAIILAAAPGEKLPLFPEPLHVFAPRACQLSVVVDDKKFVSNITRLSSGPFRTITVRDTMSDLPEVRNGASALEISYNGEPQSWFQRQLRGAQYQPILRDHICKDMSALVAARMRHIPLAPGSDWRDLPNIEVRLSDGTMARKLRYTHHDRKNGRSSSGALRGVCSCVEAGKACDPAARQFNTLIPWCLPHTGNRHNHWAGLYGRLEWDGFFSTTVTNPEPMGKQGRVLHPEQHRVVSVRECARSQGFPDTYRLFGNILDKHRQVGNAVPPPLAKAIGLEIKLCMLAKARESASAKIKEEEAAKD
Sequence of Histone deacetylase 1 (Q13547 whole entry): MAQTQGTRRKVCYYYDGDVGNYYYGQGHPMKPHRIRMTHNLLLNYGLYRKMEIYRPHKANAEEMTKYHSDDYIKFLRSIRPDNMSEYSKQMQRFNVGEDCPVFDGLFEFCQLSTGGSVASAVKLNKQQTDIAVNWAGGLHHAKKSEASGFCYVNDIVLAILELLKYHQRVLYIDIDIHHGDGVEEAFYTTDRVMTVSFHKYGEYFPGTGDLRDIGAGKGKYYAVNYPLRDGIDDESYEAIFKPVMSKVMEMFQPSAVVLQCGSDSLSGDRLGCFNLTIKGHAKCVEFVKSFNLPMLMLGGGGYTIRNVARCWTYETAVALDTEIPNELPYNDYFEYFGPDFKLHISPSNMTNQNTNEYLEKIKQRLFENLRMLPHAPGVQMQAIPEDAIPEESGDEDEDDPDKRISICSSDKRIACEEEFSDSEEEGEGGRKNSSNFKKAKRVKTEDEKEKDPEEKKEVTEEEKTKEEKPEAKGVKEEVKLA
Sequence of Histone acetyltransferase KAT2A (Q92830 whole entry): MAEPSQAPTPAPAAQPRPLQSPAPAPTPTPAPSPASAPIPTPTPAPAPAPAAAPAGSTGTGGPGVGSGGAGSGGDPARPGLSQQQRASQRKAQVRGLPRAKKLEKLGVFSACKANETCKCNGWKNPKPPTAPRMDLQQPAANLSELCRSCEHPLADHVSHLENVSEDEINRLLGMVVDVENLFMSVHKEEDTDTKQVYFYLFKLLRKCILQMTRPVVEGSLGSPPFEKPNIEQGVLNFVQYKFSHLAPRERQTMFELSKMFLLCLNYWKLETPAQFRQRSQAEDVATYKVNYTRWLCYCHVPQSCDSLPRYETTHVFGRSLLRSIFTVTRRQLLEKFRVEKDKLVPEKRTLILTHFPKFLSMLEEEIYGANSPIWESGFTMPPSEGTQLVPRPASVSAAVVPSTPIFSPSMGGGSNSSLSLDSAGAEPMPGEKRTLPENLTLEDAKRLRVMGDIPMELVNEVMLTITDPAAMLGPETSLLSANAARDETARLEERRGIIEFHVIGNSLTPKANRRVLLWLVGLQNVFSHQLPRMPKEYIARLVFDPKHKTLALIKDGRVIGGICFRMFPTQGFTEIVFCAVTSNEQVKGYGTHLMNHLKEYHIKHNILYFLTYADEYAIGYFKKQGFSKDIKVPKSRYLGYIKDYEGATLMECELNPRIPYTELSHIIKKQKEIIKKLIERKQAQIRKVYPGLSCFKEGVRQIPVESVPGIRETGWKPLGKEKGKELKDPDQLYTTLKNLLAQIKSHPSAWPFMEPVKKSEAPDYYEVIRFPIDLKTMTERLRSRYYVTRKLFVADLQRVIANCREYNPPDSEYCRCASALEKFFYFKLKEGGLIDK

inhibition [1] [%]	inhibition [2] [%]	IC50 [4] [µM]	Structure (SMILES)	also measured
13	25	–	O=S(=O)(Nc1ccccc1)c1ccc(/C=C/c2nc3ccccc3s2)cc1	–
95	96	–	CCN(CC)S(=O)(=O)c1ccc(/C=C/c2nc3cc(C)c(C)cc3s2)cc1	IC50 [3]: 7.7 µM
–	–	74	N#Cc1c(-c2ccccc2)cc(-c2cccs2)nc1SCC(=O)NCC(=O)O	–
64	89	–	CCN(CC)S(=O)(=O)c1ccc(/C=C/c2nc3cc(Cl)ccc3s2)cc1	IC50 [3]: 30 µM
9	14	–	CN(C)S(=O)(=O)c1ccc(/C=C/c2nc3ccccc3s2)cc1	–
17	33	–	Cc1ccc(CNS(=O)(=O)c2ccc(/C=C/c3nc4ccccc4s3)cc2)cc1	–
–	–	29	Cc1ccc(C2C(C(=O)c3cc4ccccc4o3)=C(O)C(=O)N2Cc2ccco2)cc1 (configuration not stated)	–
0	28	–	COc1ccc(CNS(=O)(=O)c2ccc(/C=C/c3nc4ccccc4s3)cc2)cc1	–
–	–	6.6 to 40	CCN(CC)S(=O)(=O)c1ccc(/C=C/c2nc3ccc(F)cc3s2)cc1	–
57	82	–	CCN(CC)S(=O)(=O)c1ccc(/C=C/c2nc3cc(Br)ccc3s2)cc1	IC50 [3]: 30 µM
14	13	–	CCN(CC)S(=O)(=O)c1ccc(/C=C/c2nc3cc(OC)ccc3s2)cc1	–
–	–	–	O=C(CCCCCCC(=O)Nc1ccccc1)NO	inhibition [5]: Dose-dependent effect
28	30	–	CCN(CC)S(=O)(=O)c1ccc(/C=C/c2nc3ccccc3s2)cc1C	–
53	84	–	CCN(CC)S(=O)(=O)c1ccc(/C=C/c2nc3cc(F)ccc3s2)cc1	IC50 [3]: 40 µM; Activity [6]: Dose-dependent effect; Kd [7]: 19 µM
16	18	–	CCN(CC)S(=O)(=O)c1ccc(/C=C/c2nc3ccccc3s2)cc1F	–
93	100	–	CCN(CC)S(=O)(=O)c1ccc(/C=C/c2nc3ccccc3s2)cc1	IC50 [3]: 6 µM; inhibition [8]: Active; inhibition [9]: inactive; IC50 [10]: > 100 µM; IC50 [11]: > 100 µM; IC50 [12]: > 100 µM; Ratio IC50 [13]: > 11; Ratio IC50 [14]: > 11; Ratio IC50 [15]: > 11; inhibition [16]: Dose-dependent effect; inhibition [5]: Dose-dependent effect; Activity [17]: Active; inhibition [18]: Dose-dependent effect; inhibition [19]: Dose-dependent effect
–	–	17	Cc1ccc(-c2cc(C(=O)O)c3cc4c(C(=O)O)cc(-c5ccc(C)o5)nc4cc3n2)o1	–
–	–	–	C=C1C(=O)O[C@H](CCC)[C@H]1C(=O)O	IC50 [20]: 100 µM
–	–	25	CC1CCc2c(sc3nnn(CC(=O)Nc4cccc5ccccc45)c(=O)c23)C1 (configuration not stated)	–
–	–	18	CCc1nnc(NC(=O)CCSCCC(=O)Nc2nnc(CC)s2)s1	–
5	21	–	CCN(CC)S(=O)(=O)c1ccc(/C=C/c2nc3ccc(Br)cc3s2)cc1	–
–	–	14	O=C(Cc1cccc2ccccc12)Nc1ccc2nc(SCC(=O)N3CCCC3)sc2c1	–
–	–	23	Oc1cc(O)c2sc3nc(-c4cccs4)cc(-c4cccs4)c3c2n1	–
7	12	–	CCN(CC)S(=O)(=O)c1ccc(/C=C/c2nc3ccccc3s2)cc1Cl	–
100	100	27	CCCCCCCc1ccc(CCc2cccc(O)c2C(=O)O)cc1	IC50 [3]: 15 µM; inhibition [21]: Active
0	14	–	CCN(CC)S(=O)(=O)c1ccc(/C=C/c2nc3cc(C)ccc3s2)cc1	–
1	11	–	O=S(=O)(NCc1ccccc1)c1ccc(/C=C/c2nc3ccccc3s2)cc1	–
